Source: ChEMBL document CHEMBL3120154, “2-[N-Alkyl(R-phenyl)-aminomethyl]-3-phenyl-7-trifluoromethylquinoxalines as anticancer agents inhibitors of folate enzymes” (Eur J Med Chem, 2014)

Legend:
Type in all cases: functional
[1] = Cytotoxicity against human EKVX cells at 10^-8 M after 48 hrs by SRB assay; details: read-out: GI
SF-539 = assay: Cytotoxicity against human SF539 cells at 10^-7 M after 48 hrs by SRB assay; details: SF-539, 48 h, read-out: GI
NCI-H23 [2] = assay: Cytotoxicity against human NCI-H23 cells at 10^-7 M after 48 hrs by SRB assay; details: NCI-H23, 48 h, read-out: GI
[3] = Cytotoxicity against human OVCAR4 cells at 10^-7 M after 48 hrs by SRB assay; details: OVCAR-4, 48 h, read-out: GI
HOP-62 = assay: Cytotoxicity against human HOP62 cells at 10^-7 M after 48 hrs by SRB assay; details: HOP-62, 48 h, read-out: GI
NCI/ADR-RES = assay: Cytotoxicity against human NCI/ADR-RES cells at 10^-7 M after 48 hrs by SRB assay; details: read-out: GI
ACHN = assay: Cytotoxicity against human ACHN cells at 10^-7 M after 48 hrs by SRB assay; details: read-out: GI
NCI-H522 [4] = assay: Cytotoxicity against human NCI-H522 cells at 10^-7 M after 48 hrs by SRB assay; details: NCI-H522, 48 h, read-out: GI
NCI-H460 [5] = assay: Cytotoxicity against human NCI-H460 cells at 10^-8 M after 48 hrs by SRB assay; details: NCI-H460, 48 h, read-out: GI
NCI-H23 [6] = assay: Cytotoxicity against human NCI-H23 cells at 10^-8 M after 48 hrs by SRB assay; details: NCI-H23, 48 h, read-out: GI
NCI-H460 [7] = assay: Cytotoxicity against human NCI-H460 cells at 10^-7 M after 48 hrs by SRB assay; details: NCI-H460, 48 h, read-out: GI
SR = assay: Cytotoxicity against human SR cells at 10^-7 M after 48 hrs by SRB assay; details: read-out: GI
T47D = assay: Cytotoxicity against human T47D cells at 10^-7 M after 48 hrs by SRB assay; details: read-out: GI
U-251 = assay: Cytotoxicity against human U251 cells at 10^-7 M after 48 hrs by SRB assay; details: U-251, 48 h, read-out: GI
SN12C [8] = assay: Cytotoxicity against human SN12C cells at 10^-7 M after 48 hrs by SRB assay; details: read-out: GI
TK-10 = assay: Cytotoxicity against human TK10 cells at 10^-8 M after 48 hrs by SRB assay; details: TK-10, 48 h, read-out: GI
SF-295 [9] = assay: Cytotoxicity against human SF295 cells at 10^-7 M after 48 hrs by SRB assay; details: SF-295, 48 h, read-out: GI
M14 = assay: Cytotoxicity against human M14 cells at 10^-8 M after 48 hrs by SRB assay; details: M14, 48 h, read-out: GI
[10] = Cytotoxicity against human OVCAR5 cells at 10^-8 M after 48 hrs by SRB assay; details: OVCAR-5, 48 h, read-out: GI
NCI-H322M = assay: Cytotoxicity against human NCI-H322M cells at 10^-8 M after 48 hrs by SRB assay; details: read-out: GI
[11] = Cytotoxicity against human UO31 cells at 10^-5 M after 48 hrs by SRB assay; details: UO-31, 48 h, read-out: GI
PC-3 = assay: Cytotoxicity against human PC3 cells at 10^-8 M after 48 hrs by SRB assay; details: PC-3, 48 h, read-out: GI
SN12C [12] = assay: Cytotoxicity against human SN12C cells at 10^-8 M after 48 hrs by SRB assay; details: read-out: GI
786-0 = assay: Cytotoxicity against human 786-0 cells at 10^-8 M after 48 hrs by SRB assay; details: 786-0, 48 h, read-out: GI
SF-295 [13] = assay: Cytotoxicity against human SF295 cells at 10^-5 M after 48 hrs by SRB assay; details: SF-295, 48 h, read-out: GI
NCI-H522 [14] = assay: Cytotoxicity against human NCI-H522 cells at 10^-8 M after 48 hrs by SRB assay; details: NCI-H522, 48 h, read-out: GI
HL-60(TB) = assay: Cytotoxicity against human HL-60(TB) cells at 10^-8 M after 48 hrs by SRB assay; details: HL-60, 48 h, read-out: GI
How it was run: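 NCI 60-human-tumour-cell-line screen run over a 5-log dose range (100, 10, 1, 0.1 and 0.01 µM). Cells were exposed to drug for 48 h. Growth was estimated by sulforhodamine B protein staining. Values are percent growth inhibition at each concentration, relative to untreated control cells.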

HOP-92 [15] = assay: Cytotoxicity against human HOP92 cells at 10^-8 M after 48 hrs by SRB assay; details: HOP-92, 48 h, read-out: GI
BT-549 [16] = assay: Cytotoxicity against human BT549 cells at 10^-8 M after 48 hrs by SRB assay; details: BT-549, 48 h, read-out: GI
SK-MEL-28 = assay: Cytotoxicity against human SK-MEL-28 cells at 10^-7 M after 48 hrs by SRB assay; details: SK-MEL-28, 48 h, read-out: GI
MDA-MB-231 = assay: Cytotoxicity against human MDA-MB-231 cells at 10^-8 M after 48 hrs by SRB assay; details: MDA-MB-231, 48 h, read-out: GI
[17] = Cytotoxicity against human UACC257 cells at 10^-8 M after 48 hrs by SRB assay; details: UACC-257, 48 h, read-out: GI
OVCAR-3 = assay: Cytotoxicity against human OVCAR3 cells at 10^-7 M after 48 hrs by SRB assay; details: OVCAR-3, 48 h, read-out: GI
SF-295 [18] = assay: Cytotoxicity against human SF295 cells at 10^-8 M after 48 hrs by SRB assay; details: SF-295, 48 h, read-out: GI
HOP-92 [19] = assay: Cytotoxicity against human HOP92 cells at 10^-7 M after 48 hrs by SRB assay; details: HOP-92, 48 h, read-out: GI
SK-MEL-5 = assay: Cytotoxicity against human SK-MEL-5 cells at 10^-7 M after 48 hrs by SRB assay; details: SK-MEL-5, 48 h, read-out: GI
MOLT-4 = assay: Cytotoxicity against human MOLT4 cells at 10^-7 M after 48 hrs by SRB assay; details: MOLT-4, 48 h, read-out: GI
SK-MEL-2 = assay: Cytotoxicity against human SK-MEL-2 cells at 10^-8 M after 48 hrs by SRB assay; details: SK-MEL-2, 48 h, read-out: GI
MDA-MB-435 = assay: Cytotoxicity against human MDA-MB-435 cells at 10^-7 M after 48 hrs by SRB assay; details: MDA-MB-435, 48 h, read-out: GI
OVCAR-8 = assay: Cytotoxicity against human OVCAR8 cells at 10^-8 M after 48 hrs by SRB assay; details: OVCAR-8, 48 h, read-out: GI
RXF 393 = assay: Cytotoxicity against human RXF393 cells at 10^-8 M after 48 hrs by SRB assay; details: RXF 393, 48 h, read-out: GI
BT-549 [20] = assay: Cytotoxicity against human BT549 cells at 10^-7 M after 48 hrs by SRB assay; details: BT-549, 48 h, read-out: GI
[21] = Cytotoxicity against human EKVX cells at 10^-7 M after 48 hrs by SRB assay; details: read-out: GI

`CCN(Cc1nc2cc(C(F)(F)F)ccc2nc1-c1ccccc1)c1ccc(OC)c(OC)c1` gave an inhibition of growth at 0.01 µM [1] of less than 40%, an inhibition of growth at 0.1 µM (SF-539) of less than 40% and an inhibition of growth at 0.1 µM (NCI-H23 [2]) of less than 40%. It also gave an inhibition of growth at 0.1 µM [3] of less than 40%, an inhibition of growth at 0.1 µM (HOP-62) of less than 40% and an inhibition of growth at 0.1 µM (NCI/ADR-RES) of less than 40%. For the same compound, the inhibition of growth at 0.1 µM (ACHN) was less than 40%, the inhibition of growth at 0.1 µM (NCI-H522 [4]) was less than 40% and the inhibition of growth at 0.01 µM (NCI-H460 [5]) was less than 40%. The inhibition of growth at 0.01 µM (NCI-H23 [6]) was less than 40%, the inhibition of growth at 0.1 µM (NCI-H460 [7]) was less than 40% and the inhibition of growth at 0.1 µM (SR) was less than 40%. It also gave an inhibition of growth at 0.1 µM (T47D) of less than 40%, an inhibition of growth at 0.1 µM (U-251) of less than 40% and an inhibition of growth at 0.1 µM (SN12C [8]) of less than 40%. For the same compound, the inhibition of growth at 0.01 µM (TK-10) was less than 40%, the inhibition of growth at 0.1 µM (SF-295 [9]) was less than 40% and the inhibition of growth at 0.01 µM (M14) was less than 40%. It also gave an inhibition of growth at 0.01 µM [10] of less than 40%, an inhibition of growth at 0.01 µM (NCI-H322M) of less than 40% and an inhibition of growth at 10 µM [11] of less than 40%. The inhibition of growth at 0.01 µM (PC-3) was less than 40%, the inhibition of growth at 0.01 µM (SN12C [12]) was less than 40% and the inhibition of growth at 0.01 µM (786-0) was less than 40%. The inhibition of growth at 10 µM (SF-295 [13]) was 18%, the inhibition of growth at 0.01 µM (NCI-H522 [14]) was less than 40% and the inhibition of growth at 0.01 µM (HL-60(TB)) was less than 40%. It also gave an inhibition of growth at 0.01 µM (HOP-92 [15]) of less than 40%, an inhibition of growth at 0.01 µM (BT-549 [16]) of less than 40% and an inhibition of growth at 0.1 µM (SK-MEL-28) of less than 40%. It also gave an inhibition of growth at 0.01 µM (MDA-MB-231) of less than 40%, an inhibition of growth at 0.01 µM [17] of 39% and an inhibition of growth at 0.1 µM (OVCAR-3) of less than 40%. For the same compound, the inhibition of growth at 0.01 µM (SF-295 [18]) was less than 40%, the inhibition of growth at 0.1 µM (HOP-92 [19]) was less than 40% and the inhibition of growth at 0.1 µM (SK-MEL-5) was less than 40%. It also gave an inhibition of growth at 0.1 µM (MOLT-4) of less than 40%, an inhibition of growth at 0.01 µM (SK-MEL-2) of less than 40% and an inhibition of growth at 0.1 µM (MDA-MB-435) of less than 40%. For the same compound, the inhibition of growth at 0.01 µM (OVCAR-8) was 11%, the inhibition of growth at 0.01 µM (RXF 393) was 22% and the inhibition of growth at 0.1 µM (BT-549 [20]) was less than 40%. It also gave an inhibition of growth at 0.1 µM [21] of less than 40%.
